In ChEMBL document CHEMBL3351630, “ent-Kaurane diterpenes from the stem bark of Annona vepretorum (Annonaceae) and cytotoxic evaluation” (Bioorg Med Chem Lett, 2014):

Legend:
PBMC = experiment: Cytotoxicity against concanavalin-A stimulated human PBMC after 72 hrs by alamar blue assay; assay type: cell-based
Procedure, shortened: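 ConA 10 µg/mL added at culture start; compounds (0.39–25 µg/mL, DMSO) added after 24 h, 72 h incubation. Alamar blue added 24 h before end, absorbance 570/600 nm. IC50 by nonlinear regression, three independent experiments in duplicate.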

K562 [1] = experiment: Selectivity index, ratio of IC50 for concanavalin-A stimulated human PBMCs to IC50 for human K562 cells
Procedure, shortened: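 SI calculated as IC50 in ConA-stimulated PBMC divided by IC50 in K562, both from 72 h alamar blue assays.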

K562 [2] = experiment: Cytotoxicity against human K562 cells after 72 hrs by alamar blue assay; assay type: functional, cell-based; conditions: K562, 72 h
Procedure, shortened: (§1)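 Tumour lines grown in RPMI-1640 with 10% FBS, 2 mM L-glutamine, gentamycin, at 37°C/5% CO2, mycoplasma-free, used in exponential growth. Alamar blue added 4 h before end, absorbance 570/600 nm. IC50 by nonlinear regression, three independent experiments in duplicate.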

[3] = Cytotoxicity against human HL60 cells after 72 hrs by alamar blue assay; assay type: functional, cell-based; conditions: HL-60, 72 h; procedure, shortened: as §1
HepG2 = experiment: Cytotoxicity against human HepG2 cells after 72 hrs by alamar blue assay; assay type: functional, cell-based; conditions: HepG2, 72 h; procedure, shortened: as §1
[4] = Cytotoxicity against mouse B16F10 cells after 72 hrs by alamar blue assay; assay type: functional, cell-based; conditions: B16-F10, 72 h; procedure, shortened: as §1

Row | Structure (SMILES) | IC50 (PBMC) [µM] | Ratio IC50 (K562 [1]) | IC50 (K562 [2]) [µM] | IC50 [3] [µM] | IC50 (HepG2) [µM] | IC50 [4] [µM]
1 | C=C1C[C@@]23CC[C@@H]4[C@](C)(C=O)[C@H](O)CC[C@@]4(C)[C@@H]2CC[C@H]1C3 | 23.8 | 2.9 | 8.24 | 32.8 | 51.3 | 69.5
2 | C=C1C[C@@]23CC[C@@H]4[C@](C)(CO)[C@H](O)CC[C@@]4(C)[C@@H]2CC[C@H]1C3 | 29.4 |  | 82.2 | 82.2 | 82.2 | 82.2
3 | C=C1C[C@@]23CC[C@@H]4C(C)(C)[C@H](O)CC[C@@]4(C)[C@@H]2CC[C@H]1C3 | 22.5 |  | 10.2 | 34.2 | 67.2 | 66.3
4 | C=C1C[C@@]23CC[C@@H]4C(C)(C)[C@H](OC(C)=O)CC[C@@]4(C)[C@@H]2CC[C@H]1C3 | > 75.7 |  | > 75.7 | > 75.7 | > 75.7 | > 75.7
5 | C=C1C[C@@]23CC[C@H]4[C@@](C)(CC[C@@H](O)[C@@]4(C)C(=O)O)[C@@H]2CC[C@H]1C3 | > 78.6 |  | 63.5 | 76.1 | > 78.6 | > 78.6
6 | COc1cccc2c1C(=O)c1c(O)c3c(c(O)c1C2=O)C[C@@](O)(C(=O)CO)C[C@@H]3O[C@H]1C[C@H](N)[C@H](O)[C@H](C)O1 [DOXORUBICIN] | 9.36 | 7.5 | 1.25 | 1.53 | 0.42 | 4.23
7 | C=C1C[C@@]23CC[C@H]4[C@@](C)(CCC[C@@]4(C)C(=O)O)[C@@H]2CC[C@@H]1C3 [KAURENOIC ACID] | 80.8 |  | 72.5 | 44.1 | 50.7 | 54.8
